# Published values of several laboratories.
# Each line is one published result; the experiments were not run side by side.
# Target: Carbonic anhydrase 1 (CA1, Homo sapiens, UniProt P00915)
# Observed: enzyme activity
# Mode: inhibitor
SMILES,assay,quantity,result
O=C(Nc1cccc(Cl)c1)Nc1ccc2c(c1)C=CCP(=O)(O)O2,stopped-flow,Ki,> 10000 nM
NC(=S)N/N=C1/c2ccccc2[C@@H]2[C@H]1[C@@H](c1ccoc1)[C@H](C(=O)c1ccco1)[C@H]2c1ccoc1,absorbance,IC50,434 nM
CC(C)c1cc2c(c(O)c1O)[C@@]13CCCC(C)(C)[C@@H]1C[C@@H]2OC3=O,,IC50,2.4 nM
Cc1c(Cl)c(=O)oc2cc(OCCCC[Se]C#N)ccc12,stopped-flow,Ki,> 100000 nM
CC(C)c1cc2c(c(O)c1O)[C@@]1(C(=O)O)CCCC(C)(C)[C@@H]1CC2,,Ki,5.98 nM
COc1ccc(C(=O)[C@@H]2[C@@H](c3ccc(OC)cc3)[C@@H]3c4ccccc4/C(=N/NC(N)=S)[C@@H]3[C@H]2c2ccc(OC)cc2)cc1 (racemic),absorbance,IC50,1070 nM
CC(C)c1cc2c(c(O)c1O)[C@@]13CCCC(C)(C)[C@@H]1[C@@H](O)[C@@H]2OC3=O,,Ki,1.28 nM
NC(=S)N/N=C1/c2ccccc2[C@@H]2[C@H]1[C@@H](c1cccs1)[C@H](C(=O)c1cccs1)[C@H]2c1cccs1 (racemic),absorbance,IC50,774 nM
COc1ccc(NC(=O)Nc2ccc3c(c2)C=CCP(=O)(O)O3)cc1,stopped-flow,Ki,> 10000 nM
N#C[Se]CCCCOc1ccc2c(-c3ccccc3)cc(=O)oc2c1,stopped-flow,Ki,> 100000 nM
Cc1ccc(C(=O)Nc2ccc3c(c2)C=CCP(=O)(O)O3)cc1,stopped-flow,Ki,> 10000 nM
NC(=S)N/N=C1/c2ccccc2[C@@H]2[C@H]1[C@@H](c1ccsc1)[C@H](C(=O)c1ccsc1)[C@H]2c1ccsc1 (racemic),absorbance,IC50,452 nM
CC(C)c1cc2c(c(O)c1O)[C@@]13CCCC(C)(C)[C@@H]1[C@H](OC3=O)[C@H]2O,,IC50,0.21 nM
O=C(Nc1ccc(Cl)cc1)Nc1ccc2c(c1)C=CCP(=O)(O)O2,stopped-flow,Ki,> 10000 nM
Cc1ccc([C@@H]2[C@@H](C(=O)c3cccs3)[C@H](c3ccco3)[C@H]3/C(=N\NC(N)=S)c4ccccc4[C@H]32)cc1 (racemic),absorbance,IC50,413 nM
